Laboratory results as given in the EternaBench riboswitch data.

System: MS2 coat protein
Assay: apparent Kd, MS2 coat protein; higher = weaker binding; RNA-MaP array; FMN 200 µM where present
Method in brief: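 Apparent Kd: the median of filtered binding-curve fits from single clusters. Designs were transcribed on Illumina sequencing-chip clusters by stalled E. coli RNA polymerase and titrated with SNAP-549-labelled MS2 coat protein from 0.7 or 1.5 nM, doubling to 3 µM, in 100 mM Tris-HCl pH 7.5, 80 mM KCl, 4 mM MgCl2, BSA, DTT, yeast tRNA and Tween-20. Each series ran without and then with constant ligand, and green signal was normalised to red-channel RNA signal and control-cluster median Fmax.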

[1] = designed as: ON switch for flavin mononucleotide, no ligand
[2] = ligand present: flavin mononucleotide, designed as: ON switch for flavin mononucleotide
[3] = designed as: OFF switch for flavin mononucleotide, no ligand
[4] = ligand present: flavin mononucleotide, designed as: OFF switch for flavin mononucleotide

GAGAGAGGGUGAGGAUAUUUAGUGAUAAUGAUAAGAGAAGGCACAGACAUGAGGAUCACCCAUGUGGGAAUAAUCCAGAGAGAG
apparent Kd [1]: 298 nM | apparent Kd [2]: 290 nM

GGAUGUCAAAGACAUCCAUAACGAACAUGAGGAUCACCCAUGUAGGAUAUGCUACUCAAAGAGUAGCAGAAGGACAUGUGUCUU
apparent Kd [3]: 30.3 nM | apparent Kd [4]: 150 nM

AAAAAACAUGAGGAUCACCCAUGUGAGGAUAUGAUGAAAGAUUGAAAAAGGUUGAAAGUCAGAAGGUAUGUGAA
apparent Kd [3]: 56.9 nM | apparent Kd [4]: 59.7 nM

UUCUUGCAAGGAUAUGAUUUAAGUAACAUGAGGAUCACCCAUGUUUUUCCGUUGUUAUGUUCAGAAGGUGCGUGAU
apparent Kd [3]: 55.8 nM | apparent Kd [4]: 63.3 nM

AAAAAGUCAGGAUAUCGGAAAAAAAAAAAAAAAAGGAGAAACGAGAAGGGACAUGAGGAUCACCCAUGUAAAAA
apparent Kd [3]: 51 nM | apparent Kd [4]: 46.7 nM

GAGAGCCGCGAAGGAUAUACAUCCGUGACCGUCAACAUGAGGAUCACCCAUGUAGAAGGUCGCUGCCUCUUGACAACUGACAAG
apparent Kd [3]: 5.16 nM | apparent Kd [4]: 18.4 nM

CUGAGUAGUCAGGAUAUGCUGUACAAAAGUACAGCAGAAGGGAUUACAUGAGGAUCACCCAUGUUGUCUUCAUG
apparent Kd [3]: 160 nM | apparent Kd [4]: 316 nM

CGUUGACAUGAGGAUCACCCAUGUCAGAUUUGGUCAGGAUAUGGUGUGGUUUGGCUAUUGCCAGAAGGGACGUUUG
apparent Kd [1]: 92.1 nM | apparent Kd [2]: 58.5 nM

AUCAGCUCGUCAGGAUAUACGUCACUGCGUCAGCAGUGUGGUAACAUCACAUGAGGAUCACCCAUGUAGAAGGGACGAGCUGAU
apparent Kd [3]: 5.84 nM | apparent Kd [4]: 11.3 nM

CGGUGCUGAGGAUAUACAUGAGGAUCACCCAUGUGUUCUAGCUAGCGUACUGGCAGAUGUAGAAGGCGGUACUG
apparent Kd [3]: 18.2 nM | apparent Kd [4]: 75.7 nM

ACAUGAGGAUCACCCAUGUAGAAGGAGAGGGCAGAAUUUACGCAGGAUAUGCAUUUUUGGGAAAAGUAGAAGGGUGAGGGCGGA
apparent Kd [1]: 36.4 nM | apparent Kd [2]: 25.2 nM

ACGCCCUGAGGAUAUCUUUUCCCGUACAUGAGGAUCACCCAUGUUUUCCUCCGGGCUUCGAGAGAAGGCAGGCCCA
apparent Kd [3]: 22.3 nM | apparent Kd [4]: 41.2 nM

GGCAUGUGAGGAUAUCUGAUGUCUAACUUCGGUUAGACAUCAGAGAAGGCACAUGAGGAUCACCCAUGUCUGCC
apparent Kd [3]: 68.4 nM | apparent Kd [4]: 79.8 nM

AAGGAUAGAGGAUAUAUAUAGAUACAGAUUCAUGUAGAACUACAUGAGGAUCACCCAUGUAGAAGGCUAUCCUA
apparent Kd [3]: 15.7 nM | apparent Kd [4]: 60.4 nM

CGUGACUCAGGAUAUCUAUAGUGUCACAUGAGGAUCACCCAUGUCCAGCGAAAGCUGGAGGGAGAAGGGAGUCACG
apparent Kd [3]: 96.7 nM | apparent Kd [4]: 39.9 nM

AGGUACAACGGAGGAUAUAAUAGUCUAUAGACGUUAGAAGGCCGGGCCUUCACAUGAGGAUCACCCAUGUCUCUGGAGGCGCCU
apparent Kd [1]: 20.8 nM | apparent Kd [2]: 16.9 nM

UUUAUAAAGAAAGGAUAUAGUAUAAUAAUUUAAUUAGAAGGUUCACACAUGAGGAUCACCCAUGUAUGAGGAUCACCCAUGUAU
apparent Kd [3]: 35.2 nM | apparent Kd [4]: 29.1 nM

GUGAACAUGAGGAUCACCCAUGUAGCUCACUGCCAGUGGCUACAGGAUAUAGCACCUCGAGGGUGCUAGAAGGGUGGCCUAGAA
apparent Kd [1]: 62.9 nM | apparent Kd [2]: 16.8 nM

CGCUAUGAUGGGUUUAAUGGAGCAUAGGAUAUGCUUGUACAUGAGGAUCACCCAUGUUAUAUUUUGCAGAAGGGUGCAUUUGCG
apparent Kd [1]: 284 nM | apparent Kd [2]: 95.3 nM

GUAGCAUACGGAGGAUAUUCAUAUAAUAAAUAAACAUGAGGAUCACCCAUGUGGCGAAAGCCUUGGGAGAAGGCCGAAUGCUAC
apparent Kd [1]: 805 nM | apparent Kd [2]: 39.8 nM

UCUCGUUUCGCAGGAUAUGCUGGUCGGAAAUAAACCGGCCACAUGAGGAUCACCCAUGUGCCACAGCAGAAGGGUGACACUAGA
apparent Kd [1]: 527 nM | apparent Kd [2]: 53.9 nM

CCGCAAAAGCAGGAUAUCGUAUCGGAUACGAUACGAGAAGGGUUUACAUGAGGAUCACCCAUGUUCCUUAGCGG
apparent Kd [3]: 31.5 nM | apparent Kd [4]: 36 nM

GGGUACAUCGGAGGAUAUCAUGUAAAUACAUGAGGAUCACCCAUGUCGAUGGAGACACCGGAGAUUGAGAAGGCCGAUGUACCG
apparent Kd [1]: 643 nM | apparent Kd [2]: 23.5 nM

AUGUGACAUGAGGAUCACCCAUGUAAGGAUAUAUGACUAAGGACUUCCUUGGUAGCGCGUAGAAGGUACGUGAA
apparent Kd [3]: 19.6 nM | apparent Kd [4]: 20 nM

GUGGUCAGACAUGAGGAUCACCCAUGUGGAAUAAAUAACGGACAGGAUAUAGAAUAUAGGAUAUACUAGAAGGGUUGAUUGGUG
apparent Kd [1]: 55.7 nM | apparent Kd [2]: 57.3 nM

ACAUUUAUAUCAGGAUAUACAAUACAAUGAUUAGUAGAAGGGAUUAUUACAUGAGGAUCACCCAUGUCAUGUGUCAUAAUAACC
apparent Kd [3]: 27.6 nM | apparent Kd [4]: 24.1 nM

UAUAUGUCAGGAUAUCGCAACUGCGCGCGCAAGAAUCAUAACGAGAAGGGACAUGAGGAUCACCCAUGUACACU
apparent Kd [3]: 18.6 nM | apparent Kd [4]: 25.7 nM
